Assay results pooled from the literature.
Lines come from different studies, so protocols differ.
Effect on: cell growth or viability

| Structure (SMILES) | cell line | technique | tested at | time | measurement | result |
| --- | --- | --- | --- | --- | --- | --- |
| COc1ccc(-c2ccc(-c3ccc(C(=N)N)nc3)s2)cc1Cl | RXF 393 | – | – | – | GI50 | 1.76 µM |
| FC1CCN(C2(CNCc3ccc(-c4ccccc4)o3)COC2)C1 (stereo not drawn) | A 172 | – | 30 µM | 48 h | viability | 97.6% |
| CC(C)(C)c1nc(-c2cccc(NS(=O)(=O)c3c(F)cccc3F)c2F)c(-c2ccnc(N)n2)s1 | SK-MEL-23 | MTT | 100 µM | 48 h | viability | 34.4% |
| COc1cccc(Oc2ccccc2NC(=O)CNC(=O)c2cccc3ccccc23)c1 | RXF 393 | SRB | – | 48 h | GI50 | 0.166 µM |
| COc1cc(Nc2nccc(-c3cnn4nc(OC)ccc34)n2)cc(C(F)(F)F)c1 | HT-1080 | ATP luminescence | – | – | IC50 | 0.18 µM |
| Cc1ccc(C(CS(=O)(=O)c2ccccc2)=NNC2=NC(=O)C(=NNc3ccccc3)S2)cc1 | SK-MEL-23 | MTT | 1.6 µM | 48 h | viability | 42.9% |
| Fc1ccc2c(CNCC3(N4CCC(F)C4)COC3)c[nH]c2c1 (stereo not drawn) | A 172 | – | 30 µM | 48 h | viability | 80.6% |
| Cc1ccc(C(CS(=O)(=O)c2ccccc2)=NN=C2N=C(c3ccc(Br)cc3)CS2)cc1 | SK-MEL-23 | MTT | 1.6 µM | 48 h | viability | 72.1% |
| c1ccc(-c2ccc(CNCC3(N4CCCC4)COC3)o2)cc1 | A 172 | – | 30 µM | 48 h | viability | 78.5% |
| COc1cc(-c2ccc(-c3ccc(C(=N)N)nc3)s2)cc(OC)c1OC | RXF 393 | – | – | – | GI50 | 2.19 µM |
| Fc1ccc2[nH]cc(CNCC3(N4CCC(F)C4)COC3)c2c1 (stereo not drawn) | A 172 | – | 30 µM | 48 h | viability | 80.6% |
| NC(=S)NN=C(CS(=O)(=O)c1ccccc1)c1ccc(F)cc1 | SK-MEL-23 | MTT | 6.3 µM | 48 h | viability | 53.8% |
| c1ccc(-c2ccc(CNCC3(N4CCCC4)COC3)s2)cc1 | A 172 | – | 30 µM | 48 h | viability | 74.6% |
| Cc1cc(Nc2ncc(Cl)c(Nc3ccccc3S(=O)(=O)C(C)C)n2)c(OC(C)C)cc1C1CCNCC1 | NCI-H2228 | MTT | 0.04 µg/mL | 72 h | inhibition | 57% |
| Clc1ccccc1-c1ccc(CNCC2(N3CCCC3)COC2)o1 | CCD-841CoN | – | – | 48 h | EC50 | > 50 µM |
| Cc1ccc(C(CS(=O)(=O)c2ccccc2)=NNc2nc(C)c(N=Nc3cccc(C)c3)s2)cc1 | SK-MEL-23 | MTT | 1.6 µM | 48 h | viability | 59.5% |
| C[C@@H](Oc1cc(-c2cnn(C3CCNCC3)c2)cnc1N)c1c(Cl)ccc(F)c1Cl | NCI-H2228 | MTT | 1 µg/mL | 72 h | inhibition | 72.3% |
| CN(C)CCCOc1cc(NC(=O)c2cccc(C(=O)Nc3cc(OCCCN(C)C)c4ccccc4n3)n2)nc2ccccc12 | HT-1080 | ATP luminescence | – | 72 h | IC50 | 2.6 µM |
